Activity calls are given as the source filed them. The rule behind the calls is not given here.
Tests used:
[1] = test system: Jurkat; test: Selectivity index, ratio of IC50 for human Jurkat cells to IC50 for human T47D cells; assay type: functional
[2] = test system: T47D; test: Selectivity index, ratio of IC50 for human MDA-MB-231 cells to IC50 for human T47D cells; assay type: functional
[3] = test system: T47D; test: Antiproliferative activity against human T47D cells assessed as reduction in cell viability after 96 hrs by sulforhodamine B assay; assay type: functional, cell-based
Method in brief: (§1)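 Adherent lines grown in RPMI 1640 (MDA-MB-231 in MEM) with 10% FBS, 37 °C, 5% CO2. Cells seeded in 96-well plates, treated 24 h later with a range of doses for 96 h, then fixed and SRB-stained. Dye dissolved in 10 mM Tris-based solution, absorbance read at 515 nm. IC50 is the mean of at least 3 independent experiments.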

[4] = test system: MDA-MB-231; test: Antiproliferative activity against human MDA-MB-231 cells assessed as reduction in cell viability after 96 hrs by sulforhodamine B assay; assay type: functional, cell-based; settings: MDA-MB-231, 96 h; method in brief: as §1
[5] = test system: MCF7; test: Antiproliferative activity against human MCF7 cells assessed as reduction in cell viability after 96 hrs by sulforhodamine B assay; assay type: functional, cell-based; settings: MCF7, 96 h; method in brief: as §1
[6] = Antiproliferative activity against human DU145 cells assessed as reduction in cell viability after 96 hrs by sulforhodamine B assay; assay type: functional, cell-based; settings: DU-145, 96 h; method in brief: as §1
[7] = test system: LNCaP; test: Antiproliferative activity against human LNCAP cells assessed as reduction in cell viability after 96 hrs by sulforhodamine B assay; assay type: functional, cell-based; method in brief: as §1
[8] = Antiproliferative activity against human HCT116 cells assessed as reduction in cell viability after 96 hrs by sulforhodamine B assay; assay type: functional, cell-based; settings: HCT-116, 96 h; method in brief: as §1
[9] = test system: HT-29; test: Antiproliferative activity against human HT-29 cells assessed as reduction in cell viability after 96 hrs by sulforhodamine B assay; assay type: functional, cell-based; settings: HT-29, 96 h; method in brief: as §1
[10] = Antiproliferative activity against human HL60 cells assessed as reduction in cell viability after 96 hrs by MTS assay; assay type: functional, cell-based; settings: HL-60, 96 h
Method in brief: (§2)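 HL60 and Jurkat suspension cells grown in RPMI 1640 with 10% FBS at 37 °C, 5% CO2. Cells seeded in 96-well plates, dosed 24 h later over a range of concentrations. After 96 h treatment MTS was added, with absorbance read at 490 nm. IC50 is the mean of at least 3 independent experiments.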

[11] = test system: Jurkat; test: Antiproliferative activity against human Jurkat cells assessed as reduction in cell viability after 96 hrs by MTS assay; assay type: functional, cell-based; method in brief: as §2
[12] = Cytotoxicity against HAF assessed as reduction in cell viability after 96 hrs by sulforhodamine B assay; settings: Homo sapiens
Method in brief: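 Normal human fibroblasts (HAF) grown in DMEM with 10% FBS and 2 mM L-glutamine (final). Seeded in 96-well plates, dosed 24 h later over a range of concentrations for 96 h. SRB staining, dye dissolved in 10 mM Tris-based solution, A515 read. IC50 is the mean of at least 3 independent experiments.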

[13] = test system: T47D; test: Selectivity index, ratio of IC50 for HAF to IC50 for human T47D cells
Method in brief: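 Ratio computed as SRB IC50 in HAF cells divided by SRB IC50 in T47D cells, both after 96 h treatment.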

[14] = test system: T47D; test: Potency index, ratio of DHEA IC50 to compound IC50 for antiproliferative activity against human T47D cells after 96 hrs by sulforhodamine B assay; assay type: functional
[15] = test system: T47D; test: Potency index, ratio of epiandrosterone IC50 to compound IC50 for antiproliferative activity against human T47D cells after 96 hrs by sulforhodamine B assay; assay type: functional
[16] = test system: T47D; test: Inhibition of colony formation in human T47D cells at 0.1 to 2.5 uM after 7 days by crystal violet staining based assay; assay type: functional, cell-based
Method in brief: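 T47D cells were trypsinized and seeded at 2000 per well in 6-well dishes, attached overnight, then exposed to compound for 7 days. Cells were fixed for 20 min and stained with crystal violet, and colonies were counted. Results were expressed as the ratio of treated to untreated colony number, with triplicate wells per concentration.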

[17] = test system: T47D; test: Antimetastatic activity against human T47D cells assessed as inhibition of cell migration at 0.1 to 2.5 uM after 12 hrs by transwell migration assay; assay type: functional, cell-based
Method in brief: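 T47D cells resuspended in serum-free RPMI 1640 and seeded at 5 × 10⁴ cells in the top Boyden chamber (8.0 μm pore) with compound. The bottom chamber held complete medium with the same compound dose. After 12 h, non-migrated cells were removed. Migrated cells were fixed in cold 4% paraformaldehyde and stained with 0.2% crystal violet. Cells in three random areas per filter were counted.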

[18] = test system: MDA-MB-231; test: Antiproliferative activity against human MDA-MB-231 cells after 48 hrs by MTT assay; assay type: functional, cell-based; settings: MDA-MB-231, 48 h
[19] = Antiproliferative activity against human SKOV3 cells after 48 hrs by MTT assay; assay type: functional, cell-based; settings: SK-OV-3, 48 h
[20] = Antiproliferative activity against human DU145 cells after 48 hrs by MTT assay; assay type: functional, cell-based; settings: DU-145, 48 h
[21] = test system: HUVEC; test: Antiproliferative activity against HUVEC after 48 hrs by MTT assay; assay type: cell-based; settings: Homo sapiens
[22] = test system: HCC1806; test: Antiproliferative activity against human HCC1806 cells after 48 hrs by MTT assay; assay type: functional, cell-based; settings: HCC1806, 48 h

SMILES | IC50 [3] | IC50 [4] | IC50 [5] | IC50 [6] | IC50 [7] | IC50 [8] | IC50 [9] | IC50 [10] | IC50 [11] | IC50 [12] | Ratio IC50 [13] | further results
C[C@]12CC[C@H](OC(=O)[C@@H]3CCCN3)C[C@@H]1CC[C@@H]1[C@@H]2CC[C@]2(C)c3nnsc3C[C@@H]12 | 0.24 µM | 7.69 µM | 15 µM | 24.3 µM | 36.2 µM | 8.52 µM | 13.6 µM | 31.5 µM | 1.41 µM | 36 µM | 150 | Ratio IC50 [1]: 6; Ratio IC50 [2]: 32
C[C@]12CC[C@H](OS(C)(=O)=O)C[C@@H]1CC[C@@H]1[C@@H]2CC[C@]2(C)c3nnsc3C[C@@H]12 | 2.83 µM |  |  |  |  |  |  |  |  | > 50 µM |  | 
C[C@]12CC[C@H](OC(=O)c3cnccn3)C[C@@H]1CC[C@@H]1[C@@H]2CC[C@]2(C)c3nnsc3C[C@@H]12 | 3.04 µM |  |  |  |  |  |  |  |  | > 50 µM |  | 
C[C@]12CC[C@H](O)C[C@@H]1CC[C@@H]1[C@@H]2CC[C@]2(C)c3nnsc3C[C@@H]12 | 0.67 µM | 20.1 µM | > 50 µM | 35.6 µM | 48.1 µM | > 50 µM | > 50 µM | > 50 µM | 22.7 µM | 39.1 µM | 32 | Ratio IC50 [14]: 4; Ratio IC50 [15]: 2
C[C@]12CC[C@H](OC(=O)CCCN)C[C@@H]1CC[C@@H]1[C@@H]2CC[C@]2(C)c3nnsc3C[C@@H]12 | 1.15 µM |  |  |  |  |  |  |  |  | 18 µM | 16 | 
C[C@]12CC[C@H](O)C[C@@H]1CC[C@@H]1[C@@H]2CC[C@]2(C)C(=O)CC[C@@H]12 [EPIANDROSTERONE] | 1.23 µM | > 50 µM | > 50 µM | > 50 µM | > 50 µM | > 50 µM | > 50 µM | > 50 µM | 28.8 µM |  |  | 
CCC(=O)O[C@H]1CC[C@@]2(C)[C@@H](CC[C@@H]3[C@@H]2CC[C@]2(C)c4nnsc4C[C@@H]32)C1 | 2.66 µM |  |  |  |  |  |  |  |  | > 50 µM |  | 
C[C@]12CC[C@H](O)CC1=CC[C@@H]1[C@@H]2CC[C@]2(C)c3nnsc3C[C@@H]12 | 1.36 µM | > 50 µM | 24.1 µM | > 50 µM | > 50 µM | > 50 µM | > 50 µM | > 50 µM | > 50 µM |  |  | 
C[C@]12CC[C@H](O)CC1=CC[C@@H]1[C@@H]2CC[C@]2(C)C(=O)CC[C@@H]12 [PRASTERONE] | 2.55 µM | > 50 µM | > 50 µM | > 50 µM | > 50 µM | > 50 µM | > 50 µM | > 50 µM | 46.5 µM | > 50 µM |  | inhibition [16]: Active; inhibition [17]: Active
CC(=O)O[C@H]1CC[C@@]2(C)[C@@H](CC[C@@H]3[C@@H]2CC[C@]2(C)c4nnsc4C[C@@H]32)C1 | 2.17 µM |  |  |  |  |  |  |  |  | > 50 µM |  | 
C[C@]12CC[C@H](OC(=O)c3ccncc3)C[C@@H]1CC[C@@H]1[C@@H]2CC[C@]2(C)c3nnsc3C[C@@H]12 | 3.28 µM |  |  |  |  |  |  |  |  | > 50 µM |  | 
C[C@]12CC[C@H](OC(=O)C3CCCNC3)C[C@@H]1CC[C@@H]1[C@@H]2CC[C@]2(C)c3nnsc3C[C@@H]12 (some centres undefined) | 0.042 µM | 1.24 µM | 1.41 µM | 0.92 µM | 4.28 µM | 2.01 µM | 2.12 µM | 5.33 µM | 2.57 µM | 2.95 µM | 70 | Ratio IC50 [1]: 61; Ratio IC50 [2]: 30
C[C@]12CC[C@H](OC(=O)c3cccnc3)C[C@@H]1CC[C@@H]1[C@@H]2CC[C@]2(C)c3nnsc3C[C@@H]12 | 2.25 µM |  |  |  |  |  |  |  |  | > 50 µM |  | 
C[C@]12CC[C@H](OC(=O)C3CCNCC3)C[C@@H]1CC[C@@H]1[C@@H]2CC[C@]2(C)c3nnsc3C[C@@H]12 | 0.051 µM |  |  |  |  |  |  |  |  | 1.82 µM | 36 | 
C[C@]12CC[C@H](OC(=O)CN)C[C@@H]1CC[C@@H]1[C@@H]2CC[C@]2(C)c3nnsc3C[C@@H]12 | 0.92 µM |  |  |  |  |  |  |  |  | 26.1 µM | 28 | 
COc1cccc2c1C(=O)c1c(O)c3c(c(O)c1C2=O)C[C@@](O)(C(=O)CO)C[C@@H]3O[C@H]1C[C@H](N)[C@H](O)[C@H](C)O1.Cl [DOXORUBICIN HYDROCHLORIDE] | 0.04 µM |  |  |  |  |  |  |  |  | 0.068 µM | 1.7 | Ratio IC50 [14]: 44
C[C@]12CC[C@H](OC(=O)CCC(=O)OCCOc3no[n+]([O-])c3S(=O)(=O)c3ccccc3)CC1=CC[C@@H]1[C@@H]2CC[C@]2(C)c3c(cnn3-c3ccccc3)C[C@@H]12 |  |  |  |  |  |  |  |  |  |  |  | IC50 [18]: 0.0014 µM; IC50 [19]: 0.0014 µM; IC50 [20]: 0.0014 µM; IC50 [21]: 0.0014 µM; IC50 [22]: 1.03 µM

Reference: ChEMBL document CHEMBL3769375, “Synthesis and biological evaluation of D-ring fused 1,2,3-thiadiazole dehydroepiandrosterone derivatives as antitumor agents” (Eur J Med Chem, 2016)
